ChEMBL document CHEMBL1250541, “20-Aminosteroids as a novel class of selective and complete androgen receptor antagonists and inhibitors of prostate cancer cell growth” (Bioorg Med Chem, 2010)
Active and inactive are the calls of the source. The calls are words filed in the database; no cut-off is given here.

Legend:
LNCaP [1] = experiment: Cytotoxicity against human LNCAP cells at 10 uM after 2 days; format: functional, cell-based
In short: (§1)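 Cells seeded in triplicate in 6-well plates at 25 × 10³ (LNCaP) or 5 × 10³ (PC3) per well in medium with 5% FCS. After 2 days they were treated with DMSO or compounds, with medium and compound renewed every second/third day. Cells were counted on the indicated days and normalized to day 0. Atraric acid served as positive control.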

[2] = system: Androgen receptor (Homo sapiens), P10275 [T878A]; experiment: Agonist activity at human androgen receptor T877A mutant expressed in human CV1 cells assessed as induction of receptor-mediated transactivation by MMTV-luciferase reporter gene assay; format: functional, cell-based; details: CV-1
Androgen receptor (Homo sapiens), P10275 [T878A], sequence (P10275 whole entry T878A): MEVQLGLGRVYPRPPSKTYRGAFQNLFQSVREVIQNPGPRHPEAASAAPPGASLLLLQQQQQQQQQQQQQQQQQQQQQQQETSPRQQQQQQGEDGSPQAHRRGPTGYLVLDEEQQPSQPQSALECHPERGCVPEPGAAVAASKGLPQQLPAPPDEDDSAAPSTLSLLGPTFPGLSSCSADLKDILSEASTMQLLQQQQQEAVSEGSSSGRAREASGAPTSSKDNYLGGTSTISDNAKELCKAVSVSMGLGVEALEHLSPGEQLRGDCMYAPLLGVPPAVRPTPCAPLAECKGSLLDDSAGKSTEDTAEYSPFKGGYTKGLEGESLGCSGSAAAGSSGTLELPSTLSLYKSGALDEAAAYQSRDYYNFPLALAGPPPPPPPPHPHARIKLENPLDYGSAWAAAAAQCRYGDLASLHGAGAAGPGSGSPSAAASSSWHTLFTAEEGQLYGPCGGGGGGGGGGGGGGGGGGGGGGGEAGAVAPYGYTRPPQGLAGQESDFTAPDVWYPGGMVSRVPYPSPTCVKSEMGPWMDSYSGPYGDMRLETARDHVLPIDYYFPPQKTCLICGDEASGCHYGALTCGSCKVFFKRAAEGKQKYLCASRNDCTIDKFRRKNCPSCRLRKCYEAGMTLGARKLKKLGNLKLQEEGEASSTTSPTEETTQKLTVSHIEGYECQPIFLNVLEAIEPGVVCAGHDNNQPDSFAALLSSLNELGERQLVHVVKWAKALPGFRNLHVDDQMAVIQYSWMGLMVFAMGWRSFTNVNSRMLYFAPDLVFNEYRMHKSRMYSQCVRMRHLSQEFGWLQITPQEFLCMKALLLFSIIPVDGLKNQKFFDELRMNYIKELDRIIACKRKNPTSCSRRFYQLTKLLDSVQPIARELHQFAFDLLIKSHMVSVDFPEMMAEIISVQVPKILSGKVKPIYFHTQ
In short: (§2)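 CV1 cells seeded at 1.2 × 10⁵ per well in DMEM with 5% charcoal-stripped serum, CaPO₄-transfected 18 h later with MMTV-luciferase reporter, human AR (wild type or T877A) expression vector and CMV-β-galactosidase control. After 24 h, medium was replaced with compounds alone or R1881. Cells were harvested 96 h later. Luciferase was normalized to β-gal (RLU). Duplicates, repeated at least twice.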

[3] = target: T1, Androgen receptor (Homo sapiens) (UniProt P10275); experiment: Agonist activity at human androgen receptor expressed in human CV1 cells assessed as induction of receptor-mediated transactivation by MMTV-luciferase reporter gene assay; format: functional, cell-based; details: CV-1; in short: as §2
T1 sequence (whole entry): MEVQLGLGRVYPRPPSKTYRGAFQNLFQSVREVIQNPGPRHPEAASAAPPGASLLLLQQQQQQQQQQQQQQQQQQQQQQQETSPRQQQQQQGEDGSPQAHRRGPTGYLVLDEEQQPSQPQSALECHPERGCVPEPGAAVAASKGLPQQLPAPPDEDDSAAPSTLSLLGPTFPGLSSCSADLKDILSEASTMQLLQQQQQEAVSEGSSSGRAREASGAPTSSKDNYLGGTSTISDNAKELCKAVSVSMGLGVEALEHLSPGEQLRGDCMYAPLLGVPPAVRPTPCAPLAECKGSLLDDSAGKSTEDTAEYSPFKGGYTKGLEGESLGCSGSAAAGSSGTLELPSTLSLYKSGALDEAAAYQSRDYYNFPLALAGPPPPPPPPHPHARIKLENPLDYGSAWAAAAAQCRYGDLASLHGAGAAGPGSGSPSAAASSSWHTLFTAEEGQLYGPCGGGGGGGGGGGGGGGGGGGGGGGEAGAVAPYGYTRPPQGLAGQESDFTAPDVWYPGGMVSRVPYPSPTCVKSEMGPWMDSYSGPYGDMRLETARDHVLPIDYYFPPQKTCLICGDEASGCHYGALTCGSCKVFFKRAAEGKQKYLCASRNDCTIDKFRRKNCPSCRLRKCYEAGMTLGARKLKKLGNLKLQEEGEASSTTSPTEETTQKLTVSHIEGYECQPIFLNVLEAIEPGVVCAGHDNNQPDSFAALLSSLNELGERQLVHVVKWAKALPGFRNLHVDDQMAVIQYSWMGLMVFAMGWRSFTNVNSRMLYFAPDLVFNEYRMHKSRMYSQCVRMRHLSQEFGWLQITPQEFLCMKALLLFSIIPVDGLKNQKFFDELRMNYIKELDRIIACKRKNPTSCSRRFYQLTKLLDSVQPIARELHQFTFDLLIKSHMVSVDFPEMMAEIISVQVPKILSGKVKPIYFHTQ

Androgen receptor = target: T2, Androgen receptor (Homo sapiens, UniProt P10275); experiment: Antagonist activity at human androgen receptor expressed in human CV1 cells assessed as inhibition of receptor-mediated transactivation by MMTV-luciferase reporter gene assay; format: functional, cell-based, CV-1
T2 sequence (P10275 whole entry): T1 sequence (whole entry)

[4] = system: Androgen receptor (Homo sapiens), P10275 [T878A]; experiment: Antagonist activity at human androgen receptor T877A mutant expressed in human CV1 cells assessed as inhibition of receptor-mediated transactivation by MMTV-luciferase reporter gene assay; format: functional, cell-based; details: CV-1
In short: (§3)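 CV1 cells in DMEM with 5% charcoal-stripped serum, transfected by CaPO₄ with MMTV-luciferase, wild-type or T877A human AR vector and CMV-β-galactosidase. Compounds were added together with the agonist R1881 24 h post-transfection. After a further 96 h, luciferase was read and normalized to β-gal activity as RLU. Duplicates, repeated at least twice. NBBS antagonist and DMSO served as controls.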

[5] = target: T1, Androgen receptor (Homo sapiens); experiment: Antagonist activity at human androgen receptor in human LNCAP cells assessed as inhibition of PSA mRNA expression by RT-PCR; format: functional, cell-based
In short: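 LNCaP cells treated with or without androgens plus compounds at 10 µM. DMSO-treated cells served as control. PSA mRNA was normalized to beta-actin expression.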

[6] = system: Androgen receptor (Homo sapiens), P10275 [T878A]; experiment: Antagonist activity at human androgen receptor T877A mutant expressed in human CV1 cells assessed as inhibition of receptor-mediated transactivation at 1 uM by MMTV-luciferase reporter gene assay; format: functional, cell-based; details: CV-1; in short: as §3
LNCaP [7] = experiment: Induction of senescence in human LNCAP cells assessed as beta galactosidase activity after 3 days; format: functional, cell-based
[8] = target: T1, Androgen receptor (Homo sapiens); experiment: Antagonist activity at human androgen receptor expressed in human CV1 cells assessed as inhibition of receptor-mediated transactivation at 1 uM by MMTV-luciferase reporter gene assay; format: functional, cell-based; details: CV-1; in short: as §3
PC-3 = experiment: Cytotoxicity against human PC3 cells after 2 days; format: functional, cell-based; in short: as §1

COC(=O)c1c(C)cc(O)c(C)c1O
Activity (LNCaP [1]): Active

C=CC(C)[C@@](C)(N)[C@H]1CC[C@H]2[C@@H]3CC=C4C[C@@H](O)CC[C@]4(C)[C@H]3CC[C@@]21C (some centres undefined)
Activity [2]: Active
Activity [3]: inactive

C[C@]12CC[C@H]3[C@@H](CC=C4C[C@@H](O)CC[C@@]43C)[C@@H]1CC[C@@H]2[C@](C)(N)Cc1ccccc1
Activity [3]: inactive

C=CC[C@@](C)(N)[C@H]1CC[C@H]2[C@@H]3CC=C4C[C@@H](O)CC[C@]4(C)[C@H]3CC[C@@]21C
Activity [2]: Active
Activity [3]: inactive

C=CC[C@](C)(N)[C@H]1CC[C@H]2[C@@H]3CC=C4C[C@@H](O)CC[C@]4(C)[C@H]3CC[C@@]21C
Activity [2]: Active
Activity [3]: inactive

C[C@]12CC[C@H]3[C@@H](CCC4=CC(=O)CC[C@@]43C)[C@@H]1CC[C@@H]2[C@]1(C)CC=CC(=O)N1
IC50 (Androgen receptor): 500 nM
Activity [3]: inactive

C[C@]12CC[C@H]3[C@@H](CC=C4C[C@@H](O)CC[C@@]43C)[C@@H]1CC[C@@H]2[C@@]1(C)CC=CC(=O)N1
IC50 (Androgen receptor): 2000 nM
Activity [2]: inactive
Activity [3]: inactive
Activity [4]: Active
Activity [5]: Active

C[C@]12CC[C@H]3[C@@H](CC=C4C[C@@H](O)CC[C@@]43C)[C@@H]1CC[C@@H]2[C@]1(C)CC=CC(=O)N1
IC50 (Androgen receptor): 3000 nM
Activity [6]: Active
Activity [2]: inactive
Activity (LNCaP [1]): Active
Activity [3]: inactive
Activity (LNCaP [7]): Active
Activity [8]: Active
Activity (PC-3): inactive
Activity [5]: Active
